The source made the active and inactive calls. No cut-off for these calls is given here.
Assays:
HUVEC = assay: Antiangiogenic activity in HUVEC assessed as inhibition of cell proliferation incubated for 48 hrs by MTT assay; format: functional, cell-based; details: Homo sapiens
Outline: (§1)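 Cells kept in RPMI1640 with 10% FBS, penicillin/streptomycin, 37 °C, 5% CO2. Seeded at 1×10^5/mL, allowed 24 h, then exposed to compound at 1×10^-4, 1×10^-5, 1×10^-6 and 1×10^-7 mol/L for 48 h; controls got medium with 1% DMSO. MTT added for 4 h in the dark, formazan dissolved in DMSO, absorbance at 490 nm used for IC50.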

MDA-MB-231 = assay: Antiproliferative activity against human MDA-MB-231 cells incubated for 48 hrs by MTT assay; format: functional, cell-based; details: MDA-MB-231, 48 h; outline: as §1
MCF7 = assay: Antiproliferative activity against human MCF7 cells incubated for 48 hrs by MTT assay; format: functional, cell-based; details: MCF7, 48 h; outline: as §1
[1] = target: T1, Vascular endothelial growth factor receptor 2 (Homo sapiens, UniProt P35968)
Ishikawa = assay: Antiproliferative activity against human Ishikawa cells incubated for 48 hrs by MTT assay; format: functional, cell-based; outline: as §1
Estrogen receptor = target: T2, Estrogen receptor (Homo sapiens, UniProt P03372); assay: Displacement of fluorescein-labeled estrogen ligand from recombinant ER-alpha (unknown origin) incubated for 2 hrs by fluorescence polarization assay
T2 sequence (P03372 whole entry): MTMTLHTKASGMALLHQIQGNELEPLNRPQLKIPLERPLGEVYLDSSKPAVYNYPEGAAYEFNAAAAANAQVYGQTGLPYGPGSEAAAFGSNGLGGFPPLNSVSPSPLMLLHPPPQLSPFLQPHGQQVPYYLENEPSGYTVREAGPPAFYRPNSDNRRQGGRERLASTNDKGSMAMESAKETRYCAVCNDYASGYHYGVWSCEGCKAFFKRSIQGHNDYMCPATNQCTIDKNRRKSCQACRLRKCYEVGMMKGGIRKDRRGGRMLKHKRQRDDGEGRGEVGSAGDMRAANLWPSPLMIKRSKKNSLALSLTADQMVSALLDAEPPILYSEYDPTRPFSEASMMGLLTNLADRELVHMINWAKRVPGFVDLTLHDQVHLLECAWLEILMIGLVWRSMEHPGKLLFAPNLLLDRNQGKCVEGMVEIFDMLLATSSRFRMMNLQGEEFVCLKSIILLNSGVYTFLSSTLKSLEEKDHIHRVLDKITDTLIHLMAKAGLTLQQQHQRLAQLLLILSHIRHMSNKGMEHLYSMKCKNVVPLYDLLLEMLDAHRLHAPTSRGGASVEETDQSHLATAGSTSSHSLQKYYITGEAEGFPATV

[2] = target: T1, Vascular endothelial growth factor receptor 2; details: MCF7, at 1 µM
[3] = target: T1, Vascular endothelial growth factor receptor 2; details: HUVEC, at 1 µM
[4] = target: T1, Vascular endothelial growth factor receptor 2; assay: Inhibition of VEGFR2 in HUVEC assessed as reduction in expression of phosphorylated VEGFR2 incubated for 24 hrs by Western blot analysis; format: cell-based
Outline: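 HUVEC treated 24 h, washed with PBS, lysed on ice in Tris/SDS/glycerol/β-mercaptoethanol buffer. Protein measured by BCA, equal amounts run on 12% SDS-PAGE, semi-dry transfer to PVDF. Primary antibodies (p-VEGFR-2, VEGFR-2) overnight at 4 °C, HRP secondary 1 h at 37 °C, ECL detection. Phosphorylation rate by densitometry, mean ± SD, n=3.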

[5] = target: T1, Vascular endothelial growth factor receptor 2; details: MCF7, at 1 µM; remark: listed apart in the source
[6] = target: T1, Vascular endothelial growth factor receptor 2; assay: Inhibition of VEGFR2 in human MCF7 cells assessed as reduction in expression of phosphorylated VEGFR2 at 0.25 to 1 uM incubated for 24 hrs by Western blot analysis; format: cell-based
Outline: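 MCF-7 cells treated 24 h, lysed on ice, protein quantified by BCA, equal loads separated on 12% SDS-PAGE and blotted to PVDF. Probed for p-VEGFR-2 and total VEGFR-2 overnight at 4 °C, HRP secondary 1 h at 37 °C, chemiluminescence on film. VEGFR-2 phosphorylation rate by densitometry, mean ± SD (n=3).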

T1 sequence (P35968 whole entry): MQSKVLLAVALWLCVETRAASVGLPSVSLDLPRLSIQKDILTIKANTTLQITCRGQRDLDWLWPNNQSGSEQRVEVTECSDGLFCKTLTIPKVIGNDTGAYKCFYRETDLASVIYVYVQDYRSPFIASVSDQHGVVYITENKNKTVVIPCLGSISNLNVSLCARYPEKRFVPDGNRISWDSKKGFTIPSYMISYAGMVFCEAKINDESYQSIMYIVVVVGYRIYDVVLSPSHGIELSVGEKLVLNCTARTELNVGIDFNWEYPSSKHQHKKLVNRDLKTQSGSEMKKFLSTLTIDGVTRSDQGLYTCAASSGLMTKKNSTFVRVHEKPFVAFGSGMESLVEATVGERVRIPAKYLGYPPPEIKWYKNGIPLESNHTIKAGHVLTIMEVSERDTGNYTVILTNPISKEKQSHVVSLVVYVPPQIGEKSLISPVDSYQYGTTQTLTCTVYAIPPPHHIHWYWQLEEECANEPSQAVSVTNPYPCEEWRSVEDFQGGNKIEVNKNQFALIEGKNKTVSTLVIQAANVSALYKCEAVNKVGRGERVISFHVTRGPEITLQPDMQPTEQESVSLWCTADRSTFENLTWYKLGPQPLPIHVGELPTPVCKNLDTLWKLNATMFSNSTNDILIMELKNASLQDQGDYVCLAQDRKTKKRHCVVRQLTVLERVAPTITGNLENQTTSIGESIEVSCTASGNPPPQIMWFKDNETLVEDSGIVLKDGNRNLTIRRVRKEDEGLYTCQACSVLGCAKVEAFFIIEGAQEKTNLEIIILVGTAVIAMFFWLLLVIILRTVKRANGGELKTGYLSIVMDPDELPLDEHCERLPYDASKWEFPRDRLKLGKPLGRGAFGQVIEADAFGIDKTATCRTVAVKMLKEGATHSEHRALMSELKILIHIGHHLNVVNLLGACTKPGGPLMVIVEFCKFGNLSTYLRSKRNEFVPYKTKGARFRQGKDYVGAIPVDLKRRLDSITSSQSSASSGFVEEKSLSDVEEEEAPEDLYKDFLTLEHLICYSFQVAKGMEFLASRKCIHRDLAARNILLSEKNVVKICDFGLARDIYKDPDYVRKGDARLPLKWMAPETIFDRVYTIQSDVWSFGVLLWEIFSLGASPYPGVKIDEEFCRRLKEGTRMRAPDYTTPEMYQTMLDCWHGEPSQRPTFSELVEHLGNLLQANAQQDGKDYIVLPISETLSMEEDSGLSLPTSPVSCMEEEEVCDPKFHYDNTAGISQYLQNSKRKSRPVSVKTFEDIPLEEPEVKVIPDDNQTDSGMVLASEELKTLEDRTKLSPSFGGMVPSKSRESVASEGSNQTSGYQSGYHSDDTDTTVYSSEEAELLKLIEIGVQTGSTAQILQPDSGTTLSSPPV

| Structure (SMILES) | IC50 (HUVEC) [µM] | IC50 (MDA-MB-231) [µM] | IC50 (MCF7) [µM] | IC50 ([1]; read-out: IC50) [µM] | IC50 (Ishikawa) [µM] | IC50 (Estrogen receptor) [µM] | IC50 [1] | inhibition [2] | inhibition [3] | inhibition [4] | inhibition [5] | inhibition [6] |
| --- | --- | --- | --- | --- | --- | --- | --- | --- | --- | --- | --- | --- |
| CCN(CC)CCOc1ccc(-n2c3c(c4ccc(O)cc4c2=O)C(=O)c2cc(O)ccc2-3)cc1 | 1.8 | 1 | 0.8 | 0.12 | 4 | 6.7 | – | – | – | – | – | – |
| O=C1c2cc(O)ccc2-c2c1c1ccc(O)cc1c(=O)n2-c1ccc(OCCN2CCCCC2)cc1 | 1.3 | 0.8 | 1.1 | 0.25 | 4.3 | 3.4 | – | – | – | – | – | – |
| COc1ccc2c(c1)C(=O)c1c-2n(-c2ccc(OCCN3CCCCC3)cc2)c(=O)c2cc(OC)ccc12 | > 100 | 2.8 | 0.3 | – | 9.6 | 24.9 | Not Active | – | – | – | – | – |
| CCN(CC)CCNC(=O)c1c(C)[nH]c(/C=C2\C(=O)Nc3ccc(F)cc32)c1C [SUNITINIB] | 0.8 | – | – | – | – | – | – | – | – | – | – | – |
| CCN(CC)CCCOc1ccc(-n2c3c(c4ccc(OC)cc4c2=O)C(=O)c2cc(OC)ccc2-3)cc1 | 16 | 1.5 | 2.3 | – | 4.1 | 39.8 | Not Active | – | – | – | – | – |
| O=C1c2cc(O)ccc2-c2c1c1ccc(O)cc1c(=O)n2-c1ccc(OCCN2CCCC2)cc1 | 0.8 | 0.5 | 1.2 | 0.099 | 8.2 | 7.2 | – | Active | Active | Dose-dependent effect | Active | Active |
| COc1ccc2c(c1)C(=O)c1c-2n(-c2ccc(OCCCN(C)C)cc2)c(=O)c2cc(OC)ccc12 | 25 | 0.6 | 1.4 | – | 9.6 | 39.4 | Not Active | – | – | – | – | – |
| O=C1c2cc(O)ccc2-c2c1c1ccc(O)cc1c(=O)n2-c1ccc(OCCN2CCOCC2)cc1 | > 100 | > 100 | > 100 | – | > 100 | 19.8 | Not Active | – | – | – | – | – |
| COc1ccc2c(c1)C(=O)c1c-2n(-c2ccc(OCCCN3CCCC3)cc2)c(=O)c2cc(OC)ccc12 | 5.1 | 3 | 3.2 | – | 12.8 | 40.3 | Not Active | – | – | – | – | – |
| CC/C(=C(\c1ccccc1)c1ccc(OCCN(C)C)cc1)c1ccccc1 [TAMOXIFEN] | – | 13.9 | 5.3 | – | 6 | – | – | – | – | – | – | – |
| COc1ccc2c(c1)C(=O)c1c-2n(-c2ccc(OCCN(C)C)cc2)c(=O)c2cc(OC)ccc12 | 35.6 | 1.1 | 1.1 | 3.9 | 10.6 | 24.4 | – | – | – | – | – | – |
| COc1ccc2c(c1)C(=O)c1c-2n(-c2ccc(OCCCN3CCN(C)CC3)cc2)c(=O)c2cc(OC)ccc12 | > 100 | > 100 | > 100 | – | > 100 | 35.2 | Not Active | – | – | – | – | – |
| COc1ccc2c(c1)C(=O)c1c-2n(-c2ccc(OCCN3CCCC3)cc2)c(=O)c2cc(OC)ccc12 | > 100 | 0.7 | 0.7 | – | 8.7 | 17.7 | Not Active | – | – | – | – | – |
| COc1ccc2c(c1)C(=O)c1c-2n(-c2ccc(OCCN3CCOCC3)cc2)c(=O)c2cc(OC)ccc12 | > 100 | > 100 | > 100 | – | > 100 | > 100 | Not Active | – | – | – | – | – |
| COc1ccc2c(c1)C(=O)c1c-2n(-c2ccc(OCCN3CCN(C)CC3)cc2)c(=O)c2cc(OC)ccc12 | 12 | > 100 | 1.1 | – | 10.9 | 23.3 | Not Active | – | – | – | – | – |
| CCN(CC)CCOc1ccc(-n2c3c(c4ccc(OC)cc4c2=O)C(=O)c2cc(OC)ccc2-3)cc1 | 11.4 | 1.3 | 0.7 | 1.03 | 6.7 | 18.7 | – | – | – | – | – | – |
| COc1ccc2c(c1)C(=O)c1c-2n(-c2ccc(OCCCN3CCCCC3)cc2)c(=O)c2cc(OC)ccc12 | > 100 | 21.7 | 7.8 | – | 4.5 | 38.3 | Not Active | – | – | – | – | – |
| CN1CCN(CCOc2ccc(-n3c4c(c5ccc(O)cc5c3=O)C(=O)c3cc(O)ccc3-4)cc2)CC1 | 1.1 | 4.1 | 2.5 | – | 6.1 | 10.6 | Not Active | – | – | – | – | – |
| COc1ccc2c(c1)C(=O)c1c-2n(-c2ccc(OCCCN3CCOCC3)cc2)c(=O)c2cc(OC)ccc12 | > 100 | > 100 | > 100 | – | > 100 | > 100 | Not Active | – | – | – | – | – |
| CN(C)CCOc1ccc(-n2c3c(c4ccc(O)cc4c2=O)C(=O)c2cc(O)ccc2-3)cc1 | 4.6 | 3.3 | 3.8 | 0.33 | 5.1 | 7.6 | – | – | – | – | – | – |

From ChEMBL document CHEMBL3826943, “Design, synthesis and evaluation of 6-aryl-indenoisoquinolone derivatives dual targeting ERα and VEGFR-2 as anti-breast cancer agents” (Eur J Med Chem, 2016)
